In assay [1] the target is T1, CLC-0 E166Q mutant (Torpedo marmorata, UniProt P21564, C212S/E166Q).
T1 sequence (P21564 1-805 E166Q/C212S): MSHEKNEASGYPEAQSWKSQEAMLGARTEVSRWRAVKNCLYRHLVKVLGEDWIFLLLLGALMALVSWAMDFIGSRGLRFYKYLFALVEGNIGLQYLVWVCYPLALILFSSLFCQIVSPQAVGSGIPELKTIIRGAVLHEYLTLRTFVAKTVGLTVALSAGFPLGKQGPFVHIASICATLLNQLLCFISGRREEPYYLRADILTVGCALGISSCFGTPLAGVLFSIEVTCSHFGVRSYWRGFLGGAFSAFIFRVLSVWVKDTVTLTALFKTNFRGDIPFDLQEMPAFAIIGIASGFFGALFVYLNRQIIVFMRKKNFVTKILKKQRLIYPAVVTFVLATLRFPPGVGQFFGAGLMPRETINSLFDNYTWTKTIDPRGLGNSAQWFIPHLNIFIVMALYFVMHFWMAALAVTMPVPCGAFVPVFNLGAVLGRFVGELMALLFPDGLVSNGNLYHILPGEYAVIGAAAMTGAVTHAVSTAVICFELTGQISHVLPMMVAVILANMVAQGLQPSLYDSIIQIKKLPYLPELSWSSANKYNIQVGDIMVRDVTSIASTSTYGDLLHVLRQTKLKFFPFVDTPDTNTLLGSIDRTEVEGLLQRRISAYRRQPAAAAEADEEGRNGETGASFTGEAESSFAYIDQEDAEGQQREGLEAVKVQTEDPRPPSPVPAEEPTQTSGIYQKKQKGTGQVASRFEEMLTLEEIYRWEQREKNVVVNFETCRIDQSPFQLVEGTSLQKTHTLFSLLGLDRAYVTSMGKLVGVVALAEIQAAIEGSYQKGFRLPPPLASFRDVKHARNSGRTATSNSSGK
The class given is cell-based. Put shortly:
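HEK293 cells expressed C212S-background CLC-0 mutants and were recorded 1–3 d post-transfection as inside-out patches in symmetrical 130 mM NaCl, 10 mM HEPES, pH 7.4. CPA, fatty acids or alkyl sulfates flowed continuously on the cytoplasmic side. C10–C12 compounds were diluted into bath solution from 10 mM DMSO stocks. Test steps ran from +80 to −160 mV after a +80 mV prepulse. Steady-state current was normalized to the mean of pre- and post-blocker controls, and a Langmuir K1/2 was taken at each voltage from ~4–6 patches.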

The target in assay [2] is T2, CLC-0 E166H mutant (Torpedo marmorata, UniProt P21564, C212S/E166H).
T2 sequence (P21564 1-805 E166H/C212S): T1 sequence (P21564 1-805 E166Q/C212S) with Q166H
The class given is cell-based. The note with it: read-out: Apparent affinity (K1/2). Put shortly:
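CLC-0 mutants in the C212S background were transfected into HEK293 cells with lipofectamine and recorded 1–3 d later as excised inside-out patches. Both sides held 130 mM NaCl, 5 mM MgCl2, 10 mM HEPES and 1 mM EGTA, pH 7.4. CPA was perfused continuously onto the cytoplasmic face. Steady-state current over the last 10 ms was normalized to bracketing blocker-free controls and fitted to a Langmuir function for K1/2. Values are mean ± SEM of ~4–6 patches.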

The mark [3] stands for this setting: read-out: Apparent affinity (K1/2), −60 mV.
Setting [4] is: read-out: Apparent affinity (K1/2), −80 mV.
[5] abbreviates: read-out: Apparent affinity (K1/2), −100 mV.
The mark [6] stands for this setting: read-out: Apparent affinity (K1/2), −120 mV.
The mark [7] stands for this setting: read-out: Apparent affinity (K1/2), −140 mV.
The mark [8] stands for this setting: read-out: Apparent affinity (K1/2), −160 mV.

Experimental findings from paper PMC2606940 (The Journal of General Physiology, 2009) are described below.

Residue numbers refer to the chain shown, from its start. Read-outs that look alike come from different tables or passages of the source.

Regarding `O=C(O)COc1ccc(Cl)cc1` [CPA, p-chlorophenoxy acetate], the inhibition of current in assay [1] (300 μM CPA, −160 mV) was below 10%. The IC50 in assay [1] (setting [3]) is 19.7 ± 0.9 mM; in assay [1] (setting [4]), 14 ± 0.7 mM; in assay [1] (setting [5]) it was 9.71 ± 0.48 mM; in assay [1] (setting [6]) it was 6.84 ± 0.31 mM; in assay [1] (setting [7]) it was 4.71 ± 0.15 mM; in assay [1] (setting [8]) it was 3.34 ± 0.08 mM. Also, the IC50 in assay [2] (−40 mV) was determined as 12.4 ± 0.52 mM; in assay [2] (−60 mV) it was 5.86 ± 0.26 mM; in assay [2] (−80 mV), 2.87 ± 0.15 mM; in assay [2] (−100 mV) it was 1.45 ± 0.11 mM; in assay [2] (−120 mV), 0.74 ± 0.08 mM; in assay [2] (−140 mV), 0.39 ± 0.05 mM. The IC50 in assay [2] (−160 mV) is 0.21 ± 0.04 mM.

In the case of `CCCCCCCC(=O)O` [octanoate], the IC50 in assay [1] (read-out: Apparent affinity (K1/2), −40 mV) stood at 17.8 ± 1.5 mM; in assay [1] (setting [3]), 11.4 ± 0.69 mM; in assay [1] (setting [4]), 6.94 ± 0.36 mM; in assay [1] (setting [5]) it was 4.21 ± 0.24 mM; in assay [1] (setting [6]), 2.53 ± 0.16 mM; in assay [1] (setting [7]), 1.45 ± 0.1 mM. Moreover, the IC50 in assay [1] (setting [8]) is 0.88 ± 0.09 mM; in assay [1] (read-out: K1/2, Fig. 10 D) it was around 1 mM; in assay [2] (−80 mV), 29.5 ± 1.3 mM; in assay [2] (−100 mV), 18.4 ± 0.81 mM; in assay [2] (−120 mV) it was 11.5 ± 0.57 mM; in assay [2] (−140 mV), 7.02 ± 0.4 mM. Moreover, the IC50 in assay [2] (−160 mV) is 4.57 ± 0.28 mM.
